Experimental data from ChEMBL document CHEMBL1133688, “Hunting the emesis and efficacy targets of PDE4 inhibitors: identification of the photoaffinity probe 8-(3-azidophenyl)-6- [(4-iodo-1H-1-imidazolyl)methyl]quinoline (APIIMQ)” (J Med Chem, 2000).

Species on record: Cavia porcellus
Experiment: Bronchoconstriction effect in ovalbumin-induced guinea pig model
Format: functional

Compound | ED50
[N-]=[N+]=Nc1cccc(-c2cc(Cn3cnc(I)c3)cc3cccnc23)c1 | 0.3 mg/kg

Species on record: Homo sapiens
Experiment: Inhibition of LPS-induced TNF-alpha secretion in human whole blood
Format: functional

IC50 | Compound
2000 nM | [N-]=[N+]=Nc1cccc(-c2cc(Cn3cnc(I)c3)cc3cccnc23)c1

These molecules were tested against 3',5'-cyclic-AMP phosphodiesterase 4A (Homo sapiens, UniProt P27815) (assay: Inhibition of recombinant human PDE4A expressed in Sf9 cells).
3',5'-cyclic-AMP phosphodiesterase 4A, sequence (P27815 whole entry): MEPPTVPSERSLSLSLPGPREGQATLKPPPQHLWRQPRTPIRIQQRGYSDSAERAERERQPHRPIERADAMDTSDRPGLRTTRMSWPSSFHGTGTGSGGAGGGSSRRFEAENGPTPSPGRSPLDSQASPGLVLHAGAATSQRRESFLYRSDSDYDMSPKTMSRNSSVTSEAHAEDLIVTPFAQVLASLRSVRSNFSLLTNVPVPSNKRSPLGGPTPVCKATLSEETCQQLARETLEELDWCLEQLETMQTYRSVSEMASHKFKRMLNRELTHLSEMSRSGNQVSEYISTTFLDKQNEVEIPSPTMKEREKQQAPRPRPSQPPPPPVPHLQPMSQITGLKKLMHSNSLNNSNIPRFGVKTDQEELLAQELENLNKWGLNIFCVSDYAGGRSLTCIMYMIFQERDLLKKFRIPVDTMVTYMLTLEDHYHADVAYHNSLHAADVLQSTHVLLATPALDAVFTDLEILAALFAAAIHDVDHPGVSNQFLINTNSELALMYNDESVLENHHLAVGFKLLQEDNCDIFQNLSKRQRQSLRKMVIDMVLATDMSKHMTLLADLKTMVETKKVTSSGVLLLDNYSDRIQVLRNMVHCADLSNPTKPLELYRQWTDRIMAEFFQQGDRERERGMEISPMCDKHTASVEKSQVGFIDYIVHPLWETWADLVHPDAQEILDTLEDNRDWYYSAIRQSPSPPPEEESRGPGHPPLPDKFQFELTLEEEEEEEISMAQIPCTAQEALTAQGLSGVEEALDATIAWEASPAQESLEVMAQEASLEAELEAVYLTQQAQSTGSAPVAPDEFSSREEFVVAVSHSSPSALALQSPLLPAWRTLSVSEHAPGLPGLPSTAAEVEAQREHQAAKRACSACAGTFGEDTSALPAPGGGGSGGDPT
Procedure, shortened: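 Inhibition of the purified enzyme's catalytic activity (cAMP hydrolysis) was measured, and IC50 was derived.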

Compound | IC50 | Ki
[N-]=[N+]=Nc1cc(-c2cccc(I)c2)c2ncccc2c1 | 28 nM | –
COc1ccc(C2CC(=O)N(Cc3cc(I)cc(C4(C(F)(F)F)N=N4)c3)C2)cc1OC1CCCC1 (centres undefined) | 35 nM | –
[N-]=[N+]=Nc1ccc(I)c(-c2cc(Cc3ccncc3)cc3cccnc23)c1 | 3.3 nM | –
O=[N+]([O-])c1cccc(-c2cc(Cc3ccncc3)cc3cccnc23)c1 | 0.07 nM | –
c1ccc(-c2cc(Cn3ccnc3)cc3cccnc23)cc1 | 9 nM | –
COc1ccc([C@H](Cc2ccncc2)c2ccccc2)cc1OC1CCCC1 [CDP840] | – | 4 nM

Further molecules by falling IC50, results first:

IC50 | Ki | Compound
250 nM | – | O=c1c2c(ncn2Cc2cc(I)cc(C3(C(F)(F)F)N=N3)c2)c2cccnc2n1-c1ccccc1
15 nM | – | O=C(c1ccccc1)c1cc(-c2cccc(I)c2)c2ncccc2c1
2.7 nM | – | [N-]=[N+]=Nc1cccc(-c2cc(I)cc3cccnc23)c1
0.6 nM | – | O=c1c2c(ncn2Cc2ccccc2)c2cccnc2n1-c1ccccc1
0.4 nM | – | [N-]=[N+]=Nc1cccc(-c2cc(Cn3cnc(I)c3)cc3cccnc23)c1
0.2 nM | – | [N-]=[N+]=Nc1cccc(-c2cc(Cc3ccncc3)cc3cccnc23)c1
